ATG4B inhibitor – ATG4B (human) cysteine protease inhibition; inhibition, % at 8.33 µM; Q9Y4P1; 340,000 tested, 0.51% active; ATG4B cleavage of LC3-PLA2, NBD-HPC fluorescence, 1 h; in the data active = inhibition above about 40%
MC4R barr agon – human MC4R agonism via beta-arrestin. U2OS MC4R beta-arrestin complementation, luminescence; percent of melanotan II response, DMSO zero. activation, % at 8.9 µM. 360,000 tested, 0.98% active;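 active = activation above a per-plate cutoff, the mean activation of sample wells on that plate plus 3 SD, cut at about 8% in these data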
Target sequence (P32245 whole entry, looked up): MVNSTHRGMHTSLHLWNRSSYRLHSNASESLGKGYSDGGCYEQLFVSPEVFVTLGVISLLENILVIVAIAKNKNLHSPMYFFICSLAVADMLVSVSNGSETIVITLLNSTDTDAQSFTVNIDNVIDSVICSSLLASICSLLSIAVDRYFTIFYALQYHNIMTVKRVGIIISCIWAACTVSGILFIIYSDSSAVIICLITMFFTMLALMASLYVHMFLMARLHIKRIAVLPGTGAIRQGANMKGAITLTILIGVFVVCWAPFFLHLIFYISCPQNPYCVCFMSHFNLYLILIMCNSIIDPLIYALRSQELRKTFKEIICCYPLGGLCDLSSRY
MPTP block – permeability transition pore inhibition; 360,000 tested, 1.4% active; isolated mouse mitochondria, Ca2+ swelling absorbance, 30 min; inhibition, % at 10 µM;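 active = inhibition of 50% or more, scaled per plate between neutral and stimulator controls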
SMARCA2 act – activators of SMARCA2 function; 370,000 tested, 1% active; MG213 cells, MMTV-luciferase reporter, dexamethasone, overnight; activation, % at 9.1 µM; in the data active = activation above about 7.8%
MC4R antagonist – human MC4R antagonism in cAMP assay; 360,000 tested, 0.48% active; MC4R-expressing cells, MTII-stimulated cAMP, LANCE TR-FRET; P32245; inhibition, % at 6.5 µM;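 active = inhibition above its plate's cutoff, the mean of tested wells on that plate plus 3 SD, cut at about 29% in these data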
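System – human MC4R-expressing U2OS cells · Also added – Melanotan II · Dosing – one concentration, 6.5 µM nominal · Timing – 30-min compound, 1-h challenge, 1-h detection, room temperature · Measured by – Eu-cAMP/anti-cAMP TR-FRET, emission 671 nm · Replicates – singlicate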
SMARCA2 act conf – confirmation of SMARCA2 (BRM) function activators | shares compounds with SMARCA2 act | activation, % at 9.1 µM | MG213 cells, MMTV-luciferase with dexamethasone, luminescence, overnight; MG213 cells expressing E1A, Rb sequestered; DMSO wells 0%, reference activator 100% | 3,500 tested, 30% active;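 active = activation above its plate's cutoff, the mean activation of tested wells plus 3 SD, cut at about 7.9% in these data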
GAL4-VP16 Luc – activates GAL4-VP16 luciferase, flagging SMARCA2 activator hits | HEK293 GAL4-VP16 pG5luc reporter, luciferase luminescence; scaled: DMSO wells 0%, SAHA wells 100% | activation, % at 9.1 µM | shares compounds with SMARCA2 act | 3,500 tested, 41% active;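 active = activation above the solvent-only control well mean plus 3 SD, averaged across control plates, cut at about 5.2% in these data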
Numbers stand for hits; i = inactive; nt = no result shown. A selection: hits, their analogues and other compounds. The true share with any hit is near 4.1%.

SMILES | ATG4B inhibitor | MC4R barr agon | MPTP block | SMARCA2 act | MC4R antagonist | SMARCA2 act conf | GAL4-VP16 Luc
O=C1c2cccc3cccc(c23)C(=O)N1CCN1CCN(CC(O)COCc2ccc(Cl)cc2)CC1 (stereo unspecified) | i | i | i | 8.7 | i | 8.5 | 5.4
CCCCCCCCN1C(=O)[C@@H](CC(=O)NCc2ccc(C)o2)C[C@@]2(C(=O)OC)C1=C[C@H](COCc1ccccc1)O[C@@H]2C | nt | nt | nt | i | nt | nt | nt
COc1ccc(Nc2nnc(-c3ccc(O)cc3)c3ccccc23)cc1 | i | i | i | i | i | nt | nt
C=CC(=O)NC1CCCCN(C(C)C)C1=O (stereo unspecified) | nt | nt | nt | i | nt | nt | nt
CCOC(=O)c1cccc(NC(=S)NCc2ccc(C)cc2)c1 | i | i | i | 8.0 | i | i | i
Cc1nc(N(C)C)c2sc(=S)n(Cc3ccccc3)c2n1 | i | i | i | 8.8 | i | i | i
Cc1ccc(NC(=O)c2ccncc2)cc1S(=O)(=O)N(C)C | i | i | i | i | i | nt | nt
O=C(Nc1ccc2nn(-c3ccccc3)nc2c1)c1cccnc1 | i | i | i | i | i | nt | nt
Cc1ccc(C(=O)CSc2nnc(-c3ccco3)n2Cc2ccccc2)cc1 | i | i | i | 11 | i | i | i
CCOC1=C2[C@H](c3ccccc3)N(S(=O)(=O)c3ccc(C)cc3)[C@H](C(C)C)[C@H]2C(C#N)(C#N)C(C#N)(C#N)C1 | nt | nt | nt | i | nt | nt | nt
O=C(c1cc(COc2c(F)cccc2F)on1)N1C[C@H]2CC[C@H]1C2 | i | i | i | 10.0 | i | 11 | 11
CCCNc1ccc(C(=O)OCC)cc1[N+](=O)[O-] | i | i | i | 9.3 | i | 8.4 | i
Cc1ccc2c(Cl)cc(Cl)c(O)c2n1 | i | i | i | 10 | i | i | 11
COC(=O)C1=C(C)N(Cc2ccc(C(F)(F)F)cc2)C(=NCc2ccccc2C(F)(F)F)NC1c1ccc(C(F)(F)F)cc1 (stereo unspecified) | nt | nt | nt | i | nt | nt | nt
c1ccc(-c2nc3nc4ccccc4nc3n2Cc2ccco2)cc1 | i | i | i | 8.0 | i | i | 14
Cc1cc(N2CCN(S(C)(=O)=O)C[C@@H]2C)ccc1N1CCN(Cc2ccccc2)[C@@H](C)C1 | nt | nt | nt | i | nt | nt | nt
Cc1noc(C)c1C(=O)N1CCC(n2nnc3ncccc32)CC1 | nt | nt | nt | i | nt | nt | nt
COc1ccc(-n2c(SCC(=O)c3ccc4ccccc4c3)nnc2-c2ccccc2)cc1 | nt | nt | nt | i | nt | nt | nt
O=C(Nc1nc2ccccc2s1)C1CCCO1 (stereo unspecified) | i | i | i | 11 | i | 11 | 9.8
O=C(CSc1nc2ccccc2s1)N/N=C/c1ccco1 | i | i | i | 8.8 | i | 8.9 | i
Cc1cc(-c2ccc(Cl)cc2Cl)c(C#N)c(=O)[nH]1 | i | i | i | i | i | nt | nt
Cc1ccc(CNC(=O)OC(C)(C)C)c(/C=C/S(=O)(=O)NCCc2ccccc2)c1 | nt | nt | nt | i | nt | nt | nt
Brc1ccccc1C1Cc2nnccc2CN1 (stereo unspecified) | nt | nt | nt | i | nt | nt | nt
CCOC(=O)c1ccc(NC(=S)N(CCN(C)C)C(C)c2ccncc2)cc1 (stereo unspecified) | i | i | i | 11 | i | i | i
CSc1nc(SCCN(C)C)c2c3c(sc2n1)COC(C)(C)C3 | i | i | i | 8.1 | i | i | i
SMILES | ATG4B inhibitor | MC4R barr agon | MPTP block | SMARCA2 act | MC4R antagonist | SMARCA2 act conf | GAL4-VP16 Luc
CCn1c(Cc2cccs2)nnc1SCC(=O)Nc1ccccc1-c1ccccc1 | nt | nt | nt | i | nt | nt | nt
Cc1cc(C(=O)CN2C(=O)NC3(CCCC3)C2=O)c(C)n1-c1ccc2c(c1)OCO2 | i | i | i | 9.4 | i | i | i
CCOc1cc(C2NN=C(c3ccccc3)S2)ccc1OCc1ccccc1Cl (stereo unspecified) | i | i | i | i | i | nt | nt
CCN(CC)c1ccc(/C=N/NC(=O)c2ccoc2C)cc1 | i | i | i | 11 | i | i | 11
Cc1ccc(SCc2cn3c(C)csc3n2)cc1 | i | i | i | 10.3 | i | i | 8.8
CCOC(=O)c1cnc2c(ccc3ccccc32)c1NCCCN(C)C | i | i | i | 19 | i | 40 | 8.1
COc1ccc2c(c1)CCCN2C(=O)C1CCCN(S(=O)(=O)c2cccs2)C1 (stereo unspecified) | nt | nt | nt | i | nt | nt | nt
Cc1ccc(/C=C2/CCc3c([nH]c4ccccc34)C2=O)cc1 | i | i | i | 8.2 | i | i | 10.6
COc1ccc(N2CCN(c3cncc(C)n3)CC2)cc1 | nt | i | i | 8.2 | i | i | i
c1ccc2c(c1)COc1c3ncccc3nn1-2 | nt | i | i | 13.1 | i | 8.2 | 8.4
N#C/C(=C\c1ccc[nH]1)C(=O)Nc1ccccc1[N+](=O)[O-] | i | i | i | 11 | i | 14 | 6.1
C[C@@H]1CN([C@H](C)CO)C(=O)c2cc(NS(=O)(=O)c3ccccc3)ccc2O[C@@H](C)CCCCO[C@@H]1CN(C)Cc1ccc(Cl)c(Cl)c1 | nt | nt | nt | i | nt | nt | nt
Cc1c(C(=O)OCC(=O)N2CCC(C)CC2)oc2ccccc12 | i | i | i | 9.2 | i | i | i
CCN(CC)S(=O)(=O)c1ccc(C)c(NC(=O)CNc2cccc(S(=O)(=O)N3CCOCC3)c2)c1 | i | i | i | i | i | nt | nt
CCOc1ccccc1CNC(=O)CCc1cn(CC)c2ccccc12 | i | i | i | i | i | nt | nt
CCOC(=O)c1csc(-c2ccc3c(c2)CCO3)n1 | i | i | i | 16 | i | i | 6.7
N#CC1=C(N)N2C(=C(C#N)C1c1ccc(Br)cc1)Nc1ccccc12 (stereo unspecified) | i | nt | nt | i | nt | nt | nt
O=c1c2c3c(sc2nc(NCCO)n1CCc1ccccc1)CCCCC3 | i | i | i | i | i | nt | nt
Cc1ccc(-n2c(SCC(=O)NN=Cc3ccc(-c4ccccc4)cc3)nnc2-c2ccccc2)cc1 | nt | nt | nt | i | nt | nt | nt
CN(CC1CCN(CCc2cccc(C(F)(F)F)c2)CC1)C(=O)c1ccc(F)cc1F | i | i | i | i | i | nt | nt
CCNC(=O)Nc1ccc2c(c1)C(=O)N(C)[C@H]1CC[C@H](CC(=O)N[C@H](C)c3ccccc3)O[C@@H]1CO2 | nt | nt | nt | i | nt | nt | nt
COC(=O)C1CN(Cc2cn(CCC3OCCO3)nn2)CCS(=O)(=O)N1Cc1ccc(F)cc1 (stereo unspecified) | nt | nt | nt | i | nt | nt | nt
CCNC(=S)NCc1ccc(F)cc1 | i | i | i | i | i | nt | nt
Cc1cc(C)cc(OC(=O)CS(=O)c2ccc(C(F)(F)F)cc2[N+](=O)[O-])c1 (stereo unspecified) | i | i | i | 14 | i | 13 | i

Screening results from PubChem BioAssay.
